Laboratory results as given in the EternaBench riboswitch data.

System: MS2 coat protein
Assay: apparent Kd, MS2 coat protein; higher = weaker binding; RNA-MaP array; FMN 200 µM where present
Method in brief: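 Green signal was scaled to red-channel RNA signal and control-cluster median Fmax, and the apparent Kd was taken as the median of filtered per-cluster binding-curve fits. The binding series used SNAP-549-labelled MS2 coat protein from 0.7 or 1.5 nM, doubling to 3 µM, on designs transcribed by stalled E. coli RNA polymerase on Illumina sequencing-chip clusters. Each series ran without and then with constant ligand in 100 mM Tris-HCl pH 7.5, 80 mM KCl, 4 mM MgCl2, BSA, DTT, yeast tRNA and Tween-20.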

[1] = designed as: OFF switch for flavin mononucleotide, no ligand
[2] = ligand present: flavin mononucleotide, designed as: OFF switch for flavin mononucleotide
[3] = designed as: ON switch for flavin mononucleotide, no ligand
[4] = ligand present: flavin mononucleotide, designed as: ON switch for flavin mononucleotide

AAAUUUGACGAAGGAUAUGGAUACAUGAGGAUCACCCAUGUUUAUUUUGUGAUUUUGUUUAAGUACCAGAAGGUCGAAUACAUA
apparent Kd [1]: 39 nM | apparent Kd [2]: 63.9 nM

GGUUCCAACACAGGAUAUGCUAUCCUUUGGGUAGCAGAAGGGUGAAAACAUGAGGAUCACCCAUGUGGAACCGGGCGUGAGCCC
apparent Kd [3]: 412 nM | apparent Kd [4]: 46.5 nM

CCAGAGAUAUGAGGAUAUCGAGUGGAUAACACUCGAGAAGGCAUGUGAAAACAUGAGGAUCACCCAUGUAUGAUCUACUCUGGA
apparent Kd [3]: 50.6 nM | apparent Kd [4]: 23.8 nM

GUUCUUCCUGUGAGGAUAUCCAUGUGUCGGUUUAUGGAGAAGGUACAUGAGGAUCACCCAUGUCACCCGCGUUA
apparent Kd [1]: 14 nM | apparent Kd [2]: 18.8 nM

UUACUAUUGGAGAAGGGUCCAUCAUAUAGAAGGACAGGAUAUCCAACAUGAGGAUCACCCAUGUGUCACCCAUAUGAGGAUCAC
apparent Kd [1]: 41.4 nM | apparent Kd [2]: 82.2 nM

AUCAGCACGUGAGGAUAUGCGUCACUGCGUCAGCAGUGCGGUAAGAUCACAUGAGGAUCACCCAUGUAGAAGGCACGAGCUGAU
apparent Kd [1]: 21.4 nM | apparent Kd [2]: 49.8 nM

GCGCUAAAACAGAAGGCCAAAUACAUGAGGAUCACCCAUGUCGAAUCAUGGAGGAUAUGUUAUUAAUUACUCGCAGAUGAGCGC
apparent Kd [3]: 104 nM | apparent Kd [4]: 11.8 nM

GGUCGCAAGUAAGGAUAUGCCUAGGAAACCUAGGCAGAAGGUACAUGAGGAUCACCCAUGUUAACGCAAAGCGAAUAAGCGACC
apparent Kd [1]: 15.8 nM | apparent Kd [2]: 21.5 nM

ACGGCUGUCAGAGGAUAUGGUUACAUGAGGAUCACCCAUGUCAAGGGUCUAACUAAGUAUAGCUACUAGAAGGCUGAUGGCCGA
apparent Kd [1]: 158 nM | apparent Kd [2]: 107 nM

GGUGUACAUGAGGAUCACCCAUGUCGUACGACAUGAGGAUAUGUACAGACUUCGGUCUGUACAGAAGGCAUGUGUC
apparent Kd [3]: 249 nM | apparent Kd [4]: 26.4 nM

UUUAAUUUAAUUAAGAUCACAUGAGGAUCACCCAUGUAUAUAUAGGAUAUCAGCUCGAAUAGAGCUGAGAAGGAUAUAUACAUA
apparent Kd [1]: 69.3 nM | apparent Kd [2]: 36.2 nM

GUCUACCUAGGAUAUACAUGAGGAUCACCCAUGUAAAGUUUCGUAAAAAGAUAAUCGAGUAGAAGGAGGUGGAU
apparent Kd [1]: 20.3 nM | apparent Kd [2]: 20.9 nM

AAAUAGUUAGGAUAUACAUGAGGAUCACCCAUGUAGGGUUCAGUCAUGCAGAAAAUGCGUAGAAGGAACUAUCC
apparent Kd [1]: 18.4 nM | apparent Kd [2]: 16.7 nM

ACGCCUCCUGUCAGGAUAUGCAUCGGGCUUCCGCAGCAGAAGGGACAUGAGGAUCACCCAUGUCAAAUAAAAUC
apparent Kd [1]: 17.6 nM | apparent Kd [2]: 58.3 nM

GCUGCUAUCGCAGGAUAUUACAUGGGAAAUAAAACAUGAGGAUCACCCAUGUAAAAUAUCGUAAAUAAGAAGGGCGAUAGCAGC
apparent Kd [3]: 84.6 nM | apparent Kd [4]: 1180 nM

UAGGUUCGAGGAUAUACAUAGAUACAGAUACAUGUAGACGUACAUGAGGAUCACCCAUGUAGAAGGCGAAUAUA
apparent Kd [1]: 80.9 nM | apparent Kd [2]: 186 nM

GCAGAAGUAGUGAGGAUAUGCUCUACCUCGGUAGAGCAGAAGGCACAUGAGGAUCACCCAUGUGAUUCUUCUGC
apparent Kd [1]: 26.9 nM | apparent Kd [2]: 158 nM

AAAAUGUAAGGAUAUGGCCGGGACCCAGGGUUUGGACCCGGCUAGAAGGUACAUGAGGAUCACCCAUGUAAGAA
apparent Kd [1]: 16.4 nM | apparent Kd [2]: 23 nM

UCAUGCAUAGCGAUAUGAUCGAGAGAUCAUGUCGCUAAAUUUAGAAGGACAUGAGGAUCACCCAUGUAGGAUAUGGGAGCAUGC
apparent Kd [3]: 419 nM | apparent Kd [4]: 59.3 nM

ACGACGAAAGUCGAACGAUGUAGCAGAAGGACAUGAGGAUCACCCAUGUCAGCUGUAACAGCCAUGUAGGAUAUGCUACAUCGU
apparent Kd [1]: 4.29 nM | apparent Kd [2]: 5.41 nM

UUGGACGUCGUAGGAUAUGUAGGAUAUUCCUACAUGAGGAUCACCCAUGUUGACAUGGAAGAAGGACAAAAGGACGAUGUCCAU
apparent Kd [3]: 377 nM | apparent Kd [4]: 9.05 nM

GGGUACAUCGGAGGAUAUCAUCUAAAUACAUGAGGAUCACCCAUGUCGAUGGAGACAUCGGAGAUUGAGAAGGCCGAUGUACCG
apparent Kd [3]: 5.06 nM | apparent Kd [4]: 5.23 nM

GCUAGGAUGUGAGGAUAUGCUGAGGAUACUUCAGCAGAAGGCACAUGAGGAUCACCCAUGUACACUUAUCAUAAAUACCCUAGC
apparent Kd [1]: 12.7 nM | apparent Kd [2]: 16.2 nM

UAGUAUCUGCAGGAUAUCAGUGGAAAACACGUAUGAGAAGGGCAGACAUGAGGAUCACCCAUGUAUAGGGUCCG
apparent Kd [1]: 81.4 nM | apparent Kd [2]: 206 nM

UUUUUGCUAUAUACAUGAGGAUCACCCAUGUCCACUGACAGACAGGAUAUCCUUAGAAACUAGCAGGAGAAGGGUCAGUCAUAC
apparent Kd [3]: 487 nM | apparent Kd [4]: 69 nM

AGAUCGACUGUGAGGAUAUUGACCGGACGACCCAUCGAGAAGGCACAUGAGGAUCACCCAUGUGAGUCGGUUUA
apparent Kd [1]: 15.5 nM | apparent Kd [2]: 17 nM

UCAUUUACCACAGGAUAUAUUCAUAUACAGUUGUUUGGCUCUUACAUAUUAAUAGAAGGGUGCAACAUGAGGAUCACCCAUGUA
apparent Kd [3]: 274 nM | apparent Kd [4]: 191 nM
